{
  "source": "ChEMBL document CHEMBL4229446",
  "about": "“Development of Novel Monoamine Oxidase-B (MAO-B) Inhibitors with Reduced Blood-Brain Barrier Permeability for the Potential Management of Noncentral Nervous System (CNS) Diseases” (J Med Chem, 2018)",
  "format_in_all_cases": "ADME, organism-based",
  "key": {"[1]": {"test": "AUClast in C57BL/6 mouse plasma at 23.4 mg/kg, iv administered as single dose measured 24 hrs by UPLC-MS/MS analysis", "set-up": "dose 23.4 mg/kg, time 0 - last, route intravenous", "how_it_was_run": "(§1)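 21 animals dosed at 0 min, 3 killed per time point (0, 5, 15, 30 min, 1, 4, 24 h). Plasma extracted by protein precipitation/phospholipid removal. Brain homogenized in 50 mM ammonium formate, then extracted in acidified organic solvent. Both quantified by UPLC-MS/MS (MRM), brain ng/g taken as ng/mL. Noncompartmental analysis. Kp = AUClast brain/plasma.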"}, "[2]": {"test": "AUClast in C57BL/6 mouse brain at 23.4 mg/kg, iv administered as single dose measured 24 hrs by UPLC-MS/MS analysis", "set-up": "dose 23.4 mg/kg, route intravenous, time 0 - last", "how_it_was_run": "as §1"}, "[3]": {"test": "Apparent half-life of the terminal disposition phase in C57BL/6 mouse plasma at 23.4 mg/kg, po administered as single dose measured 24 hrs by UPLC-MS/MS analysis", "conditions": "read-out: t1/2 lambda z (converted)", "how_it_was_run": "(§2)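 15 animals dosed, 3 killed at each of 1, 2, 4, 6 and 24 h. Plasma and brain homogenate (ammonium formate, acidified organic extraction) assayed by UPLC-MS/MS, brain ng/g taken as ng/mL. Noncompartmental parameters exclude values above/below quantification limit or undetected. Kp = AUClast brain/plasma.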"}, "[4]": {"test": "Tmax in C57BL/6 mouse brain at 23.4 mg/kg, po administered as single dose measured 24 hrs by UPLC-MS/MS analysis", "how_it_was_run": "as §2"}, "[5]": {"test": "Cmax in C57BL/6 mouse plasma at 23.4 mg/kg, iv administered as single dose measured 24 hrs by UPLC-MS/MS analysis", "set-up": "dose 23.4 mg/kg, route intravenous", "how_it_was_run": "as §1"}, "[6]": {"test": "Tmax in C57BL/6 mouse brain at 23.4 mg/kg, iv administered as single dose measured 24 hrs by UPLC-MS/MS analysis", "how_it_was_run": "as §1"}, "[7]": {"test": "Apparent half-life of the terminal disposition phase in C57BL/6 mouse brain at 23.4 mg/kg, iv administered as single dose measured 24 hrs by UPLC-MS/MS analysis", "conditions": "read-out: t1/2 lambda z (converted)", "how_it_was_run": "as §1"}, "[8]": {"test": "AUClast in C57BL/6 mouse brain at 23.4 mg/kg, po administered as single dose measured 24 hrs by UPLC-MS/MS analysis", "set-up": "dose 23.4 mg/kg, route oral, time 0 - last", "how_it_was_run": "as §2"}, "[9]": {"test": "Ratio of AUClast in brain to plasma in C57BL/6 mouse at 23.4 mg/kg, po administered as single dose measured 24 hrs by UPLC-MS/MS analysis", "how_it_was_run": "as §2"}, "[10]": {"test": "Cmax in C57BL/6 mouse plasma at 23.4 mg/kg, po administered as single dose measured 24 hrs by UPLC-MS/MS analysis", "set-up": "dose 23.4 mg/kg, route oral", "how_it_was_run": "as §2"}, "[11]": {"test": "Cmax in C57BL/6 mouse brain at 23.4 mg/kg, sc administered as single dose measured 24 hrs by UPLC-MS/MS analysis", "set-up": "dose 23.4 mg/kg, route subcutaneous", "how_it_was_run": "as §2"}, "[12]": {"test": "Apparent half-life of the terminal disposition phase in C57BL/6 mouse brain at 23.4 mg/kg, sc administered as single dose measured 24 hrs by UPLC-MS/MS analysis", "conditions": "read-out: t1/2 lambda z (converted)", "how_it_was_run": "as §2"}, "[13]": {"test": "AUClast in C57BL/6 mouse plasma at 23.4 mg/kg, po administered as single dose measured 24 hrs by UPLC-MS/MS analysis", "set-up": "dose 23.4 mg/kg, time 0 - last, route oral", "how_it_was_run": "as §2"}, "[14]": {"test": "Tmax in C57BL/6 mouse plasma at 23.4 mg/kg, po administered as single dose measured 24 hrs by UPLC-MS/MS analysis", "how_it_was_run": "as §2"}, "[15]": {"test": "Cmax in C57BL/6 mouse brain at 23.4 mg/kg, po administered as single dose measured 24 hrs by UPLC-MS/MS analysis", "set-up": "dose 23.4 mg/kg, route oral", "how_it_was_run": "as §2"}, "[16]": {"test": "Ratio of AUClast in brain to plasma in C57BL/6 mouse at 24.5 mg/kg, iv administered as single dose measured 24 hrs by UPLC-MS/MS analysis", "how_it_was_run": "(§3)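 21 animals dosed at 0 min, 3 sacrificed at each of 0, 5, 15, 30 min, 1, 4 and 24 h. Plasma was extracted by protein precipitation with phospholipid removal. Brain was weighed, bead-homogenised in 50 mM ammonium formate and extracted in acidified organic solvent. Quantified by UPLC-MS/MS (MRM). Brain ng/g taken as ng/mL. Parameters came from noncompartmental analysis. Kp = AUClast brain/plasma.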"}, "[17]": {"test": "Cmax in C57BL/6 mouse brain at 24.5 mg/kg, sc administered as single dose measured 24 hrs by UPLC-MS/MS analysis", "set-up": "dose 24.5 mg/kg, route subcutaneous", "how_it_was_run": "(§4)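 15 animals dosed, 3 sacrificed at each of 1, 2, 4, 6 and 24 h. Plasma and brain homogenate were extracted and quantified by UPLC-MS/MS. Parameters came from noncompartmental analysis. Values above or below the limit of quantification, or undetected, were omitted. Kp = AUClast brain/plasma.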"}, "[18]": {"test": "AUClast in C57BL/6 mouse plasma at 24.5 mg/kg, po administered as single dose measured 24 hrs by UPLC-MS/MS analysis", "set-up": "dose 24.5 mg/kg, route oral, time 0 - last", "how_it_was_run": "as §4"}, "[19]": {"test": "Tmax in C57BL/6 mouse plasma at 24.5 mg/kg, po administered as single dose measured 24 hrs by UPLC-MS/MS analysis", "how_it_was_run": "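Plasma extracted by protein precipitation/phospholipid removal and measured by UPLC-MS/MS (MRM). Parameters by noncompartmental analysis, omitting values outside quantification limits or undetected.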"}, "[20]": {"test": "Apparent half-life of the terminal disposition phase in C57BL/6 mouse plasma at 24.5 mg/kg, po administered as single dose measured 24 hrs by UPLC-MS/MS analysis", "conditions": "read-out: t1/2 lambda z (converted)", "how_it_was_run": "as §4"}, "[21]": {"test": "AUClast in C57BL/6 mouse plasma at 24.5 mg/kg, sc administered as single dose measured 24 hrs by UPLC-MS/MS analysis", "set-up": "dose 24.5 mg/kg, time 0 - last, route subcutaneous", "how_it_was_run": "as §4"}, "[22]": {"test": "Cmax in C57BL/6 mouse plasma at 24.5 mg/kg, po administered as single dose measured 24 hrs by UPLC-MS/MS analysis", "set-up": "dose 24.5 mg/kg, route oral", "how_it_was_run": "as §4"}, "[23]": {"test": "Cmax in C57BL/6 mouse brain at 24.5 mg/kg, po administered as single dose measured 24 hrs by UPLC-MS/MS analysis", "set-up": "dose 24.5 mg/kg, route oral", "how_it_was_run": "as §4"}, "[24]": {"test": "Ratio of AUClast in brain to plasma in C57BL/6 mouse at 24.5 mg/kg, sc administered as single dose measured 24 hrs by UPLC-MS/MS analysis", "how_it_was_run": "as §4"}, "[25]": {"test": "AUClast in C57BL/6 mouse brain at 24.5 mg/kg, sc administered as single dose measured 24 hrs by UPLC-MS/MS analysis", "set-up": "dose 24.5 mg/kg, time 0 - last, route subcutaneous", "how_it_was_run": "as §4"}, "[26]": {"test": "Apparent half-life of the terminal disposition phase in C57BL/6 mouse plasma at 24.5 mg/kg, iv administered as single dose measured 24 hrs by UPLC-MS/MS analysis", "conditions": "read-out: t1/2 lambda z (converted)", "how_it_was_run": "as §3"}},
  "data": [
    {"smiles": "CN(CC(=O)O)[C@H](CC#N)Cc1ccc(OCc2ccc(Cl)c(Cl)c2)cc1", "values": [
      {"measurement": "AUC(0-t) at 24 h", "setting": "[1]", "result": 39100, "unit": "ng·h/mL"},
      {"measurement": "AUC(0-t) at 24 h", "setting": "[2]", "result": 183, "unit": "ng·h/mL"},
      {"measurement": "half-life", "setting": "[3]", "result": 2.93, "unit": "h"},
      {"measurement": "Tmax", "setting": "[4]", "result": 1, "unit": "h"},
      {"measurement": "Cmax", "setting": "[5]", "result": 52100, "unit": "ng/mL"},
      {"measurement": "Tmax", "setting": "[6]", "result": 5, "unit": "min"},
      {"measurement": "half-life", "setting": "[7]", "result": 0.65, "unit": "h"},
      {"measurement": "AUC(0-t) at 24 h", "setting": "[8]", "result": 116, "unit": "ng·h/mL"},
      {"measurement": "Kp at 24 h", "setting": "[9]", "result": 0.002},
      {"measurement": "Cmax", "setting": "[10]", "result": 16800, "unit": "ng/mL"},
      {"measurement": "Cmax", "setting": "[11]", "result": 91.3, "unit": "ng/mL"},
      {"measurement": "half-life", "setting": "[12]", "result": 1.07, "unit": "h"},
      {"measurement": "AUC(0-t) at 24 h", "setting": "[13]", "result": 73000, "unit": "ng·h/mL"},
      {"measurement": "Tmax", "setting": "[14]", "result": 1, "unit": "h"},
      {"measurement": "Cmax", "setting": "[15]", "result": 91.9, "unit": "ng/mL"}
    ]},
    {"smiles": "C[C@H](Cc1ccc(OCc2ccc(Br)c(Cl)c2)cc1)N(C)CC(=O)O", "values": [
      {"measurement": "Kp at 24 h", "setting": "[16]", "result": 0.11},
      {"measurement": "Cmax", "setting": "[17]", "result": 806, "unit": "ng/mL"},
      {"measurement": "AUC(0-t) at 24 h", "setting": "[18]", "result": 104000, "unit": "ng·h/mL"},
      {"measurement": "Tmax", "setting": "[19]", "result": 1, "unit": "h"},
      {"measurement": "half-life", "setting": "[20]", "result": 3.59, "unit": "h"},
      {"measurement": "AUC(0-t) at 24 h", "setting": "[21]", "result": 66900, "unit": "ng·h/mL"},
      {"measurement": "Cmax", "setting": "[22]", "result": 8530, "unit": "ng/mL"},
      {"measurement": "Cmax", "setting": "[23]", "result": 812, "unit": "ng/mL"},
      {"measurement": "Kp at 24 h", "setting": "[24]", "result": 0.19},
      {"measurement": "AUC(0-t) at 24 h", "setting": "[25]", "result": 12900, "unit": "ng·h/mL"},
      {"measurement": "half-life", "setting": "[26]", "result": 3.93, "unit": "h"}
    ]}
  ]
}
